In the array DNA melting data of Ke et al. (doi:10.1101/2024.01.08.574731):

What was measured:
[1] = folding enthalpy; higher = less favourable; fluorescence melt of hairpins on a sequencing array, two-state fit; details: sodium 0.088 M
Summary of the method: (§1)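 To match UV melts, fitted temperatures were raised by 9.35 °C. These fits were bootstrapped two-state models that gave melting temperature and folding enthalpy, combined by inverse variance over four replicates. The input was normalised Cy3 fluorescence of library hairpins with annealed Cy3 and quencher oligos on a sequenced MiSeq flow cell, imaged in 50 mM Na-HEPES pH 8.0, 25 mM NaCl in 2.5 °C steps up to 60 °C.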

[2] = melting temperature; fluorescence melt of hairpins on a sequencing array, two-state fit, raised by 9.35 °C to match UV melts; details: sodium 0.088 M
Summary of the method: as §1

Row | Sequence | folding enthalpy [1] | Tm [2]
1 | GCAAGGCGAAAGCTTAGC ((.(.((....)).).)) | -13.6 kcal/mol | 38.8 °C
2 | GCTAACGGAAACGTTAGC (((((((....))))))) | -47.9 kcal/mol | 66.2 °C
3 | GCTACACGAAAGTGGAGC (((.(((....))).))) | -43.5 kcal/mol | 67 °C
4 | GATCGAGCGGTCGATC ((((((....)))))) | -45.7 kcal/mol | 53 °C
5 | GCCAACCGAAAGGTCGGC (((.(((....))).))) | -40.2 kcal/mol | 59.4 °C
6 | GCCGCCGAAAGGCTCGGC ((((((....)))..))) | -17.6 kcal/mol | 56.7 °C
7 | GATCACGTGGTGATC ((((((...)))))) | -46.3 kcal/mol | 56.5 °C
8 | GATGGTGGAAACATCATC ((((.((....)).)))) | -28.1 kcal/mol | 46.1 °C
9 | GAGCTTGGAAACAAGTTC ((.((((....)))).)) | -25.9 kcal/mol | 44.1 °C
10 | GAGGATGGAAACGTCTTC ((.((.(....).)).)) | -13.1 kcal/mol | 32.9 °C
11 | GATCTGACACCAGATC ((((((....)))))) | -34.7 kcal/mol | 46.1 °C
12 | GATCGCGAAAGCGGGATC ((((((....)))..))) | -14.1 kcal/mol | 45.5 °C
13 | GCCTAGGGAAACCTAAGC ((.((((....)))).)) | -14.7 kcal/mol | 31.6 °C
14 | GATCGAGGCATCGATC ((((((....)))))) | -41.8 kcal/mol | 58.5 °C
15 | GAGCGCGAAAGCGTCCTC ((((((....)))..))) | -10 kcal/mol | 42.2 °C
16 | GACTGTGCGAAAGCAGTC (((..(((....)))))) | -18 kcal/mol | 45.1 °C
17 | GGATTGGGAAACCAACCC ((.((((....)))).)) | -31.5 kcal/mol | 41.2 °C
18 | GAACGCGAAAGCGGTTTC ((((((....)))..))) | -10.8 kcal/mol | 41.9 °C
19 | ATGAGGAAACTCAT (((((....))))) | -17.6 kcal/mol | 39.6 °C
20 | GCGTGTTCGAAAGAACGC (((..(((....)))))) | -14.7 kcal/mol | 50.5 °C
21 | GTCTCGCGAAAGCGGAC (((.(((....)))))) | -16.9 kcal/mol | 53.7 °C
22 | GGGTGCGAAAGCATCCCC ((((((....)))..))) | -13.4 kcal/mol | 64.3 °C
23 | GCATGACGAAAGTCGTGC (((.(((....))).))) | -42 kcal/mol | 63.6 °C

Row | Sequence | folding enthalpy [1] | Tm [2]
24 | GATCAGTTGCTGATC ((((((...)))))) | -34.1 kcal/mol | 48.8 °C
25 | GACGGAGGAAACTTCGTC ((((.((....)).)))) | -42.1 kcal/mol | 49.6 °C
26 | GATCTAATGTAGATC ((((((...)))))) | -25.5 kcal/mol | 36.6 °C
27 | GCTCTCGAAAGAGAAAGC ((((((....)))..))) | -22.6 kcal/mol | 40 °C
28 | GTACCCGAAAGGGTTTAC ((((((....)))..))) | -8.12 kcal/mol | 33 °C
29 | GGTTAAGCGAAAGCTACC (((..(((....)))))) | -18.2 kcal/mol | 39.4 °C
30 | GCAAAGCGAAAGCTAAGC ((..(((....)))..)) | -12.6 kcal/mol | 40.3 °C
31 | GTCCAGGGAAACCTGGAC (((((((....))))))) | -33.6 kcal/mol | 68.6 °C
32 | GCCAAGGGAAACCTCGGC (((.(((....))).))) | -29.2 kcal/mol | 46 °C
33 | GCTGTGCGAAAGCGCGGC ((.(.((....)).).)) | -25.3 kcal/mol | 66.6 °C
34 | ATACCGAAAGGTAT (((((....))))) | -20.2 kcal/mol | 52.2 °C
35 | GAGTACGAAAGTATGCTC ((((((....)))..))) | -20.8 kcal/mol | 31.5 °C
36 | GGAGGCACGAAAGTGTCC (((..(((....)))))) | -12.6 kcal/mol | 41 °C
37 | GCTGACGAAAGTCCCAGC ((((((....)))..))) | -14.2 kcal/mol | 36.7 °C
38 | GTCCGAGAAATCGGAC ((((((....)))))) | -34.5 kcal/mol | 65.9 °C
39 | GATCAGCCGCTGATC ((((((...)))))) | -41 kcal/mol | 48.7 °C
40 | GTTTGCGAAAGCAAAAAC ((((((....)))..))) | -10.9 kcal/mol | 40.3 °C
41 | GATCACAATGTGATC ((((((...)))))) | -36.8 kcal/mol | 55.6 °C
42 | GGGGGCGAAAGCCTTCCC ((((((....)))..))) | -13.1 kcal/mol | 42.3 °C
43 | GACCACGGAAACGTGGCC (.(((((....))))).) | -13.3 kcal/mol | 49.9 °C
44 | GGATGCGAAAGCATCTCC ((((((....)))..))) | -9.29 kcal/mol | 52.6 °C
45 | GCAATGGGAAACTGTTGC ((((..(....)..)))) | -27.7 kcal/mol | 40.4 °C
46 | GATCATCAGCATGATC ((((((....)))))) | -22.3 kcal/mol | 45 °C

Row | Sequence | folding enthalpy [1] | Tm [2]
47 | GAAGTAGCGAAAGCTTTC (((..(((....)))))) | -9.46 kcal/mol | 30.3 °C
48 | GATCACAGATGTGATC ((((((....)))))) | -37.8 kcal/mol | 56.8 °C
49 | CGTACGGAAACGTGAACG ((((((....)))..))) | -15.1 kcal/mol | 37.4 °C
50 | GTGGCCCCGAAAGGGCAC (((..(((....)))))) | -15 kcal/mol | 57.5 °C
51 | GCTGCTACGAAAGTAAGC (((..(((....)))))) | -17.1 kcal/mol | 41.5 °C
52 | GCCCTAGGAAACTGGGGC ((((.((....)).)))) | -33.7 kcal/mol | 55.4 °C
53 | GGAAAAACGAAAGTTTCC (((..(((....)))))) | -14.9 kcal/mol | 35.6 °C
54 | GTTGTCGAAAGACACAAC ((((((....)))..))) | -11 kcal/mol | 32.6 °C
55 | GATAACGGAAACGTTACC (.(((((....))))).) | -16.5 kcal/mol | 34 °C
56 | CGATTCGGAAACGAGTCG (((.(((....))).))) | -43.6 kcal/mol | 50.8 °C
57 | GATCAATGACTTGATC ((((((....)))))) | -29.1 kcal/mol | 39.7 °C
58 | GCCCGCACGAAAGTGGGC (((..(((....)))))) | -24 kcal/mol | 57.4 °C
59 | GTCTTGCGAAAGCAGGAC (((.(((....))).))) | -27.4 kcal/mol | 58 °C
60 | GTCAAGACGAAAGTCGAC (((..(((....)))))) | -13.7 kcal/mol | 43.9 °C
61 | GATCGATCTTTCGATC ((((((....)))))) | -48.8 kcal/mol | 53.1 °C
62 | GATCTGATGACAGATC ((((((....)))))) | -34.8 kcal/mol | 48.8 °C
63 | GCTACGCGAAAGCGTCGC ((.((((....)))).)) | -19.3 kcal/mol | 57.7 °C
64 | GCGGGAGGAAACTCCTGC ((.((((....)))).)) | -39 kcal/mol | 58.1 °C
65 | GGAAGTGGAAACGCTTTC (.(((.(....).))).) | -19.6 kcal/mol | 31.4 °C
66 | GTTGACGAAAGTCCGAAC ((((((....)))..))) | -10.6 kcal/mol | 29 °C
67 | GCTCTGCGAAAGCAATGC ((..(((....)))..)) | -10.5 kcal/mol | 31.6 °C
68 | GCAAAGCGAAAGCTGAGC ((..(((....)))..)) | -18.5 kcal/mol | 55.9 °C
69 | GCTGGCGAAAGCCCAGC ((((((....))).))) | -23.1 kcal/mol | 65.7 °C

Row | Sequence | folding enthalpy [1] | Tm [2]
70 | GCGTCCGAAAGGAAACGC ((((((....)))..))) | -34.1 kcal/mol | 54.4 °C
71 | GCGAAGCCTCGC ((((....)))) | -8.82 kcal/mol | 50.6 °C
72 | CGCACGGAAACGTTGGCG ((((((....)))..))) | -37.8 kcal/mol | 45.4 °C
73 | GGTGCGGGAAACCGCGCC ((.((((....)))).)) | -31.3 kcal/mol | 68.7 °C
74 | GGCGGCGAAAGCCAGGCC ((((((....)))..))) | -18.8 kcal/mol | 62 °C
75 | GGCACTCGAAAGAGGCC (((.(((....)))))) | -21.5 kcal/mol | 57.8 °C
76 | CATAGGAAACTATG (((((....))))) | -14.3 kcal/mol | 38.4 °C
77 | GTGGCCGGAAACGGTCGC (.(.(((....))).).) | -39.5 kcal/mol | 53.4 °C
78 | GGATCTGGAAACGGATTC (.(((.(....).))).) | -28.5 kcal/mol | 31.5 °C
79 | GATCAAAGTCTTGATC ((((((....)))))) | -31.1 kcal/mol | 41.7 °C
80 | GTCGCTGGAAACAGCGGC (.(((((....))))).) | -23.4 kcal/mol | 65.6 °C
81 | GCCTGGCGAAAGCCCCGC ((..(((....)))..)) | -8.33 kcal/mol | 36.3 °C
82 | GATCGCGGAAACGTGGTC ((.(.((....)).).)) | -26.7 kcal/mol | 43.6 °C
83 | GATCAGACTACTGATC ((((((....)))))) | -33 kcal/mol | 49.1 °C
84 | GATAGAGCGAAAGCTATC (((..(((....)))))) | -13 kcal/mol | 32.3 °C
85 | GGACAGGGAAACCTGTCC (((((((....))))))) | -37.4 kcal/mol | 68.3 °C
86 | GTCCATGGAAACATGGAC (((((((....))))))) | -41.8 kcal/mol | 63.6 °C
87 | GTCTGGGGAAACTCAGGC (.(((.(....).))).) | -23.3 kcal/mol | 35.8 °C
88 | GCAGTGCGAAAGCCTTGC (((..((....))..))) | -15.2 kcal/mol | 47.6 °C
89 | GGCTGTGGAAACGCAGCC (((((.(....).))))) | -48.6 kcal/mol | 63.4 °C
90 | GAATACGAAAGTATGTTC ((((((....)))..))) | -14.2 kcal/mol | 32.3 °C
91 | CGTTCGGAAACGATGACG ((((((....)))..))) | -20 kcal/mol | 39 °C
92 | GAGACCGGAAACGGTCCC (.(((((....))))).) | -10.2 kcal/mol | 46.9 °C
